Measurements taken from ChEMBL document CHEMBL1123436, “Comparative toxicities and analgesic activities of three monomethylated analogues of acetaminophen” (J Med Chem, 1986).

How the values were obtained:
[1] = system: Mus musculus; test: Urinary Metabolic (3-(methylthio)acetaminophen) profile in the mouse 24 h after dose of 3 mmol/kg of the compound; format: ADME, organism-based, Urine; settings: in vivo
[2] = system: Mus musculus; test: Urinary Metabolic (acetaminophen-3-mecapturate) profile in the mouse 24 hr after dose of 3 mmol/kg of the compound; format: ADME, organism-based, Urine; settings: in vivo
[3] = system: Mus musculus; test: Urinary Metabolic (3-cysteinnylacetaminophen) profile in the mouse 24 hr after dose of 3 mmol/kg of the compound; format: ADME, organism-based, Urine; settings: in vivo
[4] = system: Mus musculus; test: Urinary Metabolic (3-hydroxyacetaminophen) profile in the mouse 24 h after dose of 3 mmol/kg of the compound; format: ADME, organism-based, Urine; settings: in vivo
[5] = system: Mus musculus; test: Time course of Distribution of Radioactivity in Mice Liver after 3 mmol/kg dose of the Compound after 3 h; format: ADME, organism-based; settings: in vivo
Procedure, shortened: (§1)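 Groups of 12 mice given [acetyl-14C]-labelled drug ip, 3 mmol/kg (0.45 mCi/mmol), housed individually with urine/feces separation. Four killed at each of 1, 3 and 24 h by exsanguination. Tissues (~100 mg) digested in Soluene 350; blood digested and peroxide-bleached; feces freeze-dried, rehydrated, digested and bleached. Scintillation counting; nmol equiv/mg tissue or per mL blood/urine, means ± SE (N = 4).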

[6] = system: Mus musculus; test: Time course of Distribution of Radioactivity in Mice kidney after 3 mmol/kg dose of the Compound after 1 h; format: ADME, organism-based; settings: in vivo; procedure, shortened: as §1
[7] = system: Mus musculus; test: Time course of Distribution of Radioactivity in Mice kidney after 3 mmol/kg dose of the Compound after 24 h; format: ADME, organism-based; settings: in vivo; procedure, shortened: as §1
[8] = system: Mus musculus; test: Time course of Distribution of Radioactivity in Mice kidney after 3 mmol/kg dose of the Compound after 3 h; format: ADME, organism-based; settings: in vivo; procedure, shortened: as §1
[9] = system: Mus musculus; test: Urinary Metabolic (3-methoxyacetaminophen) profile in the mouse 24 hr after dose of 3 mmol/kg of the compound; format: ADME, organism-based, Urine; settings: in vivo
[10] = system: Mus musculus; test: Urinary Metabolic (Acetaminophen) profile in the mouse 24 h after dose of 3 mmol/kg of the compound; format: ADME, organism-based, Urine; settings: in vivo
[11] = system: Mus musculus; test: Time course of Distribution of Radioactivity in Mice brain after 3 mmol/kg dose of the Compound after 1 h; format: ADME, organism-based; settings: in vivo; procedure, shortened: as §1
[12] = system: Mus musculus; test: Time course of Distribution of Radioactivity in Mice brain after 3 mmol/kg dose of the Compound after 24 h; format: ADME, organism-based; settings: in vivo; procedure, shortened: as §1
[13] = system: Mus musculus; test: Time course of Distribution of Radioactivity in Mice brain after 3 mmol/kg dose of the Compound after 3 h; format: ADME, organism-based; settings: in vivo; procedure, shortened: as §1
[14] = system: Mus musculus; test: Time course of Distribution of Radioactivity in Mice feces after 3 mmol/kg dose of the Compound after 1 hr; format: ADME, organism-based; settings: in vivo; procedure, shortened: as §1
[15] = system: Mus musculus; test: Time course of Distribution of Radioactivity in Mice feces after 3 mmol/kg dose of the Compound after 24 h; format: ADME, organism-based; settings: in vivo; procedure, shortened: as §1
[16] = system: Mus musculus; test: Time course of Distribution of Radioactivity in Mice feces after 3 mmol/kg dose of the Compound after 3 h; format: ADME, organism-based; settings: in vivo; procedure, shortened: as §1
[17] = system: Mus musculus; test: Time course of Distribution of Radioactivity in Mice intestine after 3 mmol/kg dose of the Compound after 24 h; format: ADME, organism-based; settings: in vivo; procedure, shortened: as §1
[18] = system: Mus musculus; test: Time course of Distribution of Radioactivity in Mice intestine after 3 mmol/kg dose of the Compound after 3 h; format: ADME, organism-based; settings: in vivo; procedure, shortened: as §1
[19] = system: Mus musculus; test: Time course of Distribution of Radioactivity in Mice intestine after 3 mmol/kg dose of the Compound after 1 h; format: ADME, organism-based; settings: in vivo; procedure, shortened: as §1
[20] = system: Mus musculus; test: Time course of Distribution of Radioactivity in Mice lungs/heart after 3 mmol/kg dose of the Compound after 1 h; format: ADME, organism-based, Lung; settings: in vivo; procedure, shortened: as §1
[21] = system: Mus musculus; test: Time course of Distribution of Radioactivity in Mice lungs/heart after 3 mmol/kg dose of the Compound after 24 h; format: ADME, organism-based, Lung; settings: in vivo; procedure, shortened: as §1
[22] = system: Mus musculus; test: Time course of Distribution of Radioactivity in Mice lungs/heart after 3 mmol/kg dose of the Compound after 3 h; format: ADME, organism-based, Lung; settings: in vivo; procedure, shortened: as §1
[23] = system: Mus musculus; test: Time course of Distribution of Radioactivity in Mice spleen after 3 mmol/kg dose of the Compound after 1 h; format: ADME, organism-based; settings: in vivo; procedure, shortened: as §1
[24] = system: Mus musculus; test: Time course of Distribution of Radioactivity in Mice spleen after 3 mmol/kg dose of the Compound after 24 h; format: ADME, organism-based; settings: in vivo; procedure, shortened: as §1
[25] = system: Mus musculus; test: Time course of Distribution of Radioactivity in Mice spleen after 3 mmol/kg dose of the Compound after 3 h; format: ADME, organism-based; settings: in vivo; procedure, shortened: as §1
[26] = system: Mus musculus; test: Time course of Distribution of Radioactivity in Mice stomach after 3 mmol/kg dose of the Compound after 1 h; format: ADME, organism-based; settings: in vivo; procedure, shortened: as §1
[27] = system: Mus musculus; test: Time course of Distribution of Radioactivity in Mice stomach after 3 mmol/kg dose of the Compound after 24 h; format: ADME, organism-based; settings: in vivo; procedure, shortened: as §1
[28] = system: Mus musculus; test: Time course of Distribution of Radioactivity in Mice Liver after 3 mmol/kg dose of the Compound after 1 h; format: ADME, organism-based; settings: in vivo; procedure, shortened: as §1
[29] = system: Mus musculus; test: Time course of Distribution of Radioactivity in Mice Urine after 3 mmol/kg dose of the Compound after 1 h; format: ADME, organism-based; settings: in vivo; procedure, shortened: as §1
[30] = system: Mus musculus; test: Time course of Distribution of Radioactivity in Mice Urine after 3 mmol/kg dose of the Compound after 24 h; format: ADME, organism-based; settings: in vivo; procedure, shortened: as §1
[31] = system: Mus musculus; test: Time course of Distribution of Radioactivity in Mice Urine after 3 mmol/kg dose of the Compound after 3 h; format: ADME, organism-based; settings: in vivo; procedure, shortened: as §1
[32] = system: Mus musculus; test: Time course of Distribution of Radioactivity in Mice blood after 3 mmol/kg dose of the Compound after 1 h; format: ADME, organism-based; settings: in vivo; procedure, shortened: as §1
[33] = system: Mus musculus; test: Time course of Distribution of Radioactivity in Mice blood after 3 mmol/kg dose of the Compound after 24 h; format: ADME, organism-based; settings: in vivo; procedure, shortened: as §1
[34] = species on record: Mus musculus; test: Analgesic activity determined in mice using the Bradykinin-induced Writhing test; format: functional
Procedure, shortened: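 Male CD1 mice (15–20 g), test drug given orally 15 min before bradykinin ip (4 μg in 0.2 mL sterile water), then a second bradykinin injection (0.2 μg/0.1 mL) 15 min later. Writhing was scored over the next 10 min, with control groups of 10 mice. ED50 was derived by log-probit analysis from at least five doses, with 95% limits.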

[35] = system: Mus musculus; test: (§2) Hepatotoxicity in Swiss-Webster Mice Caused by compound at 400 mg/kg (i.p.) dose; format: functional; settings: route intraperitoneal
Procedure, shortened: (§3)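 Male Swiss-Webster mice (20 g), groups of 10, were given a single ip dose of drug in saline with no pretreatment. Survivors were decapitated at 24 h and counted. Plasma ALT was measured, and liver sections (formalin-fixed, paraffin, H&E) were scored for necrosis severity in survivors. Values are means ± SE.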

[36] = system: Mus musculus; test: (§4) Hepatotoxicity in Swiss-Webster Mice Caused by compound at 750 mg/kg (i.p.) dose; format: functional; settings: route intraperitoneal; procedure, shortened: as §3
[37] = system: Mus musculus; test: Hepatotoxicity in Swiss-Webster Mice Caused by compound at 400 mg/kg (i.p.) dose; 8/10; format: functional; settings: route intraperitoneal; procedure, shortened: as §3
[38] = system: Mus musculus; test: as §2; format: functional, organism-based; design: dose 400 mg/kg; procedure, shortened: as §3
[39] = system: Mus musculus; test: as §4; format: functional, organism-based; design: dose 750 mg/kg; procedure, shortened: as §3
[40] = system: Mus musculus; test: Hepatotoxicity in Swiss-Webster Mice Caused by compound at 750 mg/kg (i.p.) dose; 4/10; format: functional; settings: route intraperitoneal; procedure, shortened: as §3
[41] = system: Mus musculus; test: Time course of Distribution of Radioactivity in Mice blood after 3 mmol/kg dose of the Compound after 3 h; format: ADME, organism-based; settings: in vivo; procedure, shortened: as §1
[42] = system: Mus musculus; test: Time course of Distribution of Radioactivity in Mice stomach after 3 mmol/kg dose of the Compound after 3 h; format: ADME, organism-based; settings: in vivo; procedure, shortened: as §1
[43] = system: Mus musculus; test: Time course of Distribution of Radioactivity in Mice Liver after 3 mmol/kg dose of the Compound after 24 h; format: ADME, organism-based; settings: in vivo; procedure, shortened: as §1

Which results are given for `CC(=O)Nc1ccc(O)cc1` [ACETAMINOPHEN]?
Administered dose [1]: 2.3%; Administered dose [2]: 2%; Administered dose [3]: 18.5%; Administered dose [4]: 0.4%; Radioactivity [5]: 0.73 nM equiv (mg of tissue)-1; Radioactivity [6]: 2.45 nM equiv (mg of tissue)-1; Radioactivity [7]: 0.21 nM equiv (mg of tissue)-1; Radioactivity [8]: 1.19 nM equiv (mg of tissue)-1; Administered dose [9]: 1.1%; Administered dose [10]: 68.8%; Radioactivity [11]: 1.22 nM equiv (mg of tissue)-1; Radioactivity [12]: 0.05 nM equiv (mg of tissue)-1; Radioactivity [13]: 0.24 nM equiv (mg of tissue)-1; Radioactivity [14]: 0.09 nM equiv mg-1; Radioactivity [15]: 15.3 nM equiv mg-1; Radioactivity [16]: 1.52 nM equiv mg-1; Radioactivity [17]: 0.92 nM equiv (mg of tissue)-1; Radioactivity [18]: 1.08 nM equiv (mg of tissue)-1; Radioactivity [19]: 2.19 nM equiv (mg of tissue)-1; Radioactivity [20]: 1.13 nM equiv (mg of tissue)-1; Radioactivity [21]: 0.11 nM equiv (mg of tissue)-1; Radioactivity [22]: 0.2 nM equiv (mg of tissue)-1; Radioactivity [23]: 1.55 nM equiv (mg of tissue)-1; Radioactivity [24]: 0.04 nM equiv (mg of tissue)-1; Radioactivity [25]: 0.29 nM equiv (mg of tissue)-1; Radioactivity [26]: 1.13 nM equiv (mg of tissue)-1; Radioactivity [27]: 0.15 nM equiv (mg of tissue)-1; Radioactivity [28]: 2.89 nM equiv (mg of tissue)-1; Radioactivity [29]: 12.4 nM equiv (ml of urine)-1; Radioactivity [30]: 6005 nM equiv (ml of urine)-1; Radioactivity [31]: 3880 nM equiv (ml of urine)-1; Radioactivity [32]: 1605 nM equiv (ml of blood)-1; Radioactivity [33]: 19.2 nM equiv (ml of blood)-1; ED50 [34]: 84.3 mg/kg; Hepatic necrosis in survivors [35]: 1.13; Hepatic necrosis in survivors [36]: 3.25; Survivors at 24 h [37]: 8; Plasma ALT at 24 h [38]: 1550 mU ml-1; Plasma ALT at 24 h [39]: 4030 mU ml-1; Survivors at 24 h [40]: 4; Radioactivity [41]: 544 nM equiv (ml of blood)-1; Radioactivity [42]: 0.71 nM equiv (mg of tissue)-1; Radioactivity [43]: 0.58 nM equiv (mg of tissue)-1
